Reference: ChEMBL document CHEMBL3867436, “Chemistry of Renieramycins. 15. Synthesis of 22-O-Ester Derivatives of Jorunnamycin A and Their Cytotoxicity against Non-Small-Cell Lung Cancer Cells” (J Nat Prod, 2016)

Assays:
[1] = Cytotoxicity against human NCI-H292 cells assessed as decrease in cell viability after 72 hrs by MTT assay; type: functional, cell-based; conditions: NCI-H292, 72 h
Procedure, shortened: (§1)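 Human NSCLC lines (ATCC) seeded at 2 × 10^3 cells/well, adhered overnight, then exposed 72 h to at least five concentrations of analogue in RPMI with ≤0.2% DMSO. MTT 0.5 mg/mL added for 4 h, formazan dissolved in DMSO, absorbance read at 570 nm. Viability relative to untreated cells. IC50 per experiment averaged over three independent triplicate runs on different days (mean ± SD). Cisplatin positive control.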

[2] = Cytotoxicity against human NCI-H460 cells assessed as decrease in cell viability after 72 hrs by MTT assay; type: functional, cell-based; conditions: NCI-H460, 72 h; procedure, shortened: as §1

Row | SMILES | IC50 [1] [nM] | IC50 [2] [nM]
1 | COC1=C(C)C(=O)C2=C(C1=O)[C@H]1[C@@H]3CC4=C(C(=O)C(OC)=C(C)C4=O)[C@H](COC(=O)/C=C/c4ccc([N+](=O)[O-])cc4)N3[C@@H](C#N)[C@H](C2)N1C | 22 | 14
2 | COC1=C(C)C(=O)C2=C(C1=O)[C@H]1[C@@H]3CC4=C(C(=O)C(OC)=C(C)C4=O)[C@H](COC(=O)c4cccc(C(F)(F)F)c4)N3[C@@H](C#N)[C@H](C2)N1C | 49 | 30
3 | COC1=C(C)C(=O)C2=C(C1=O)[C@H]1[C@@H]3CC4=C(C(=O)C(OC)=C(C)C4=O)[C@H](COC(=O)/C=C/c4ccncc4)N3[C@@H](C#N)[C@H](C2)N1C | 20 | 20
4 | COC1=C(C)C(=O)C2=C(C1=O)[C@H]1[C@@H]3CC4=C(C(=O)C(OC)=C(C)C4=O)[C@H](COC(=O)/C=C/c4ccccc4Cl)N3[C@@H](C#N)[C@H](C2)N1C | 25 | 9
5 | COC1=C(C)C(=O)C2=C(C1=O)[C@H]1[C@@H]3CC4=C(C(=O)C(OC)=C(C)C4=O)[C@H](COC(=O)/C=C/c4c(F)c(F)c(F)c(F)c4F)N3[C@@H](C#N)[C@H](C2)N1C | 21 | 69
6 | COC1=C(C)C(=O)C2=C(C1=O)[C@H]1[C@@H]3CC4=C(C(=O)C(OC)=C(C)C4=O)[C@H](COC(=O)c4ccc(F)cc4)N3[C@@H](C#N)[C@H](C2)N1C | 56 | 22
7 | COC1=C(C)C(=O)C2=C(C1=O)[C@H]1[C@@H]3CC4=C(C(=O)C(OC)=C(C)C4=O)[C@H](COC(=O)c4ccccc4C(F)(F)F)N3[C@@H](C#N)[C@H](C2)N1C | 51 | 22
8 | COC1=C(C)C(=O)C2=C(C1=O)[C@H]1[C@@H]3CC4=C(C(=O)C(OC)=C(C)C4=O)[C@H](COC(=O)/C=C/c4ccc(F)cc4)N3[C@@H](C#N)[C@H](C2)N1C | 44 | 12
9 | COC1=C(C)C(=O)C2=C(C1=O)[C@H]1[C@@H]3CC4=C(C(=O)C(OC)=C(C)C4=O)[C@H](COC(=O)c4cccnc4)N3[C@@H](C#N)[C@H](C2)N1C | 6.4 | 6
10 | COC1=C(C)C(=O)C2=C(C1=O)[C@H]1[C@@H]3CC4=C(C(=O)C(OC)=C(C)C4=O)[C@H](COC(=O)/C=C/c4cccc(F)c4)N3[C@@H](C#N)[C@H](C2)N1C | 11 | 9.8
11 | COC1=C(C)C(=O)C2=C(C1=O)[C@H]1[C@@H]3CC4=C(C(=O)C(OC)=C(C)C4=O)[C@H](COC(=O)c4cccc(F)c4)N3[C@@H](C#N)[C@H](C2)N1C | 18 | 11
12 | COC1=C(C)C(=O)C2=C(C1=O)[C@H]1[C@@H]3CC4=C(C(=O)C(OC)=C(C)C4=O)[C@H](COC(=O)c4ccccn4)N3[C@@H](C#N)[C@H](C2)N1C | 3.7 | 2.2
13 | COC1=C(C)C(=O)C2=C(C1=O)[C@H]1[C@@H]3CC4=C(C(=O)C(OC)=C(C)C4=O)[C@H](COC(=O)/C=C/c4ccccc4)N3[C@@H](C#N)[C@H](C2)N1C | 19 | 18
14 | COC1=C(C)C(=O)C2=C(C1=O)[C@H]1[C@@H]3CC4=C(C(=O)C(OC)=C(C)C4=O)[C@H](COC(=O)CC(F)(F)F)N3[C@@H](C#N)[C@H](C2)N1C | 570 | 320
15 | COC1=C(C)C(=O)C2=C(C1=O)[C@H]1[C@@H]3CC4=C(C(=O)C(OC)=C(C)C4=O)[C@H](COC(=O)c4ccncc4)N3[C@@H](C#N)[C@H](C2)N1C | 1.1 | 1.6
16 | COC1=C(C)C(=O)C2=C(C1=O)[C@H]1[C@@H]3CC4=C(C(=O)C(OC)=C(C)C4=O)[C@H](COC(=O)c4ccc(C(F)(F)F)cc4)N3[C@@H](C#N)[C@H](C2)N1C | 60 | 24
17 | COC1=C(C)C(=O)C2=C(C1=O)[C@H]1[C@@H]3CC4=C(C(=O)C(OC)=C(C)C4=O)[C@H](COC(=O)c4ccccc4F)N3[C@@H](C#N)[C@H](C2)N1C | 30 | 10
18 | COC1=C(C)C(=O)C2=C(C1=O)[C@H]1[C@@H]3CC4=C(C(=O)C(OC)=C(C)C4=O)[C@H](CO)N3[C@@H](C#N)[C@H](C2)N1C | 220 | 160
19 | COC1=C(C)C(=O)C2=C(C1=O)[C@H]1[C@@H]3CC4=C(C(=O)C(OC)=C(C)C4=O)[C@H](COC(=O)/C=C/c4cccnc4)N3[C@@H](C#N)[C@H](C2)N1C | 4.9 | 2.8
20 | C/C=C(/C)C(=O)OC[C@H]1C2=C(C[C@H]3[C@H]4C5=C(C[C@@H]([C@H](C#N)N13)N4C)C(=O)C(C)=C(OC)C5=O)C(=O)C(C)=C(OC)C2=O [RENIERAMYCIN M] | 23 | 8.3
